{
  "source": "ChEMBL document CHEMBL3593164",
  "about": "“Rational Design and Synthesis of Thioridazine Analogues as Enhancers of the Antituberculosis Therapy” (J Med Chem, 2015)",
  "key": {"[1]": {"tested_on": "Mycobacterium tuberculosis", "test": "Inhibition of multidrug resistance efflux pump in Mycobacterium tuberculosis H37Rv assessed as ethidium bromide MIC at 0.12 ug/ml after 7 days by two-dimensional broth microdilution checkerboard assay", "conditions": "168 h", "method_in_brief": "(§1)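 M. tuberculosis H37Rv ATCC27294. MICs of INH, RIF, AMK, OFX and EtBr were determined alone and with sub-inhibitory concentrations of test compound by two-dimensional broth microdilution checkerboard. Where a compound's MIC was not determinable, the highest concentration still allowing growth was taken as ½ MIC. FIC = MIC in combination / MIC alone. FIC ≤0.25 was scored as synergism and ≥2 as antagonism.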"}, "[2]": {"tested_on": "Mycobacterium tuberculosis", "test": "Inhibition of multidrug resistance efflux pump in Mycobacterium tuberculosis H37Rv assessed as ofloxacin MIC at 3.75 ug/ml after 7 days by two-dimensional broth microdilution checkerboard assay", "conditions": "168 h", "method_in_brief": "as §1"}, "[3]": {"tested_on": "Mycobacterium tuberculosis", "test": "Inhibition of multidrug resistance efflux pump in Mycobacterium tuberculosis H37Rv assessed as isoniazid MIC at 7.5 ug/ml after 7 days by two-dimensional broth microdilution checkerboard assay", "conditions": "168 h", "method_in_brief": "(§2)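 M. tuberculosis H37Rv two-dimensional broth microdilution checkerboard. MICs of INH, RIF, AMK, OFX or EtBr were determined without and with graded sub-inhibitory compound concentrations, starting at ½ MIC. Where MIC was undeterminable, the highest concentration still permitting growth was taken as ½ MIC. FIC = MIC of antibacterial in combination / MIC alone. FIC ≤0.25 was scored as synergism and ≥2 as antagonism.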"}, "[4]": {"tested_on": "Mycobacterium tuberculosis", "test": "Inhibition of multidrug resistance efflux pump in Mycobacterium tuberculosis H37Rv assessed as ethidium bromide MIC at 1.88 ug/ml after 7 days by two-dimensional broth microdilution checkerboard assay", "conditions": "168 h", "method_in_brief": "as §1"}, "[5]": {"tested_on": "Mycobacterium tuberculosis", "test": "Inhibition of multidrug resistance efflux pump in Mycobacterium tuberculosis H37Rv assessed as ethidium bromide MIC at 0.47 ug/ml after 7 days by two-dimensional broth microdilution checkerboard assay", "conditions": "168 h", "method_in_brief": "as §1"}, "[6]": {"tested_on": "Mycobacterium tuberculosis", "test": "Inhibition of multidrug resistance efflux pump in Mycobacterium tuberculosis H37Rv assessed as rifampin MIC at 0.94 ug/ml after 7 days by two-dimensional broth microdilution checkerboard assay", "conditions": "168 h", "method_in_brief": "as §1"}, "[7]": {"tested_on": "Mycobacterium tuberculosis", "test": "Inhibition of multidrug resistance efflux pump in Mycobacterium tuberculosis H37Rv assessed as rifampin MIC at 7.5 ug/ml after 7 days by two-dimensional broth microdilution checkerboard assay", "conditions": "168 h", "method_in_brief": "as §2"}, "[8]": {"tested_on": "Mycobacterium tuberculosis", "test": "Inhibition of multidrug resistance efflux pump in Mycobacterium tuberculosis H37Rv assessed as isoniazid MIC at 1.88 ug/ml after 7 days by two-dimensional broth microdilution checkerboard assay", "conditions": "168 h", "method_in_brief": "as §1"}, "[9]": {"tested_on": "Mycobacterium tuberculosis", "test": "Inhibition of multidrug resistance efflux pump in Mycobacterium tuberculosis H37Rv assessed as ofloxacin MIC at 0.23 ug/ml after 7 days by two-dimensional broth microdilution checkerboard assay", "conditions": "168 h", "method_in_brief": "as §1"}, "[10]": {"tested_on": "Mycobacterium tuberculosis", "test": "Inhibition of multidrug resistance efflux pump in Mycobacterium tuberculosis H37Rv assessed as isoniazid MIC at 1 ug/ml after 7 days by two-dimensional broth microdilution checkerboard assay", "conditions": "168 h", "method_in_brief": "as §2"}, "[11]": {"tested_on": "Mycobacterium tuberculosis", "test": "Inhibition of multidrug resistance efflux pump in Mycobacterium tuberculosis H37Rv assessed as ethidium bromide MIC at 2 ug/ml after 7 days by two-dimensional broth microdilution checkerboard assay", "conditions": "168 h"}, "[12]": {"tested_on": "Mycobacterium tuberculosis", "test": "Inhibition of multidrug resistance efflux pump in Mycobacterium tuberculosis H37Rv assessed as amikacin MIC at 2 ug/ml after 7 days by two-dimensional broth microdilution checkerboard assay", "conditions": "168 h"}, "[13]": {"tested_on": "Mycobacterium tuberculosis", "test": "Inhibition of multidrug resistance efflux pump in Mycobacterium tuberculosis H37Rv assessed as reduction in amikacin MIC at 128 ug/ml after 7 days by two-dimensional broth microdilution checkerboard assay"}, "[14]": {"tested_on": "Mycobacterium tuberculosis", "test": "Inhibition of multidrug resistance efflux pump in Mycobacterium tuberculosis H37Rv assessed as reduction in ofloxacin MIC at 128 ug/ml after 7 days by two-dimensional broth microdilution checkerboard assay"}, "[15]": {"tested_on": "Mycobacterium tuberculosis", "test": "Inhibition of multidrug resistance efflux pump in Mycobacterium tuberculosis H37Rv assessed as reduction in isoniazid MIC at 128 ug/ml after 7 days by two-dimensional broth microdilution checkerboard assay"}},
  "data": [
    {"smiles": "CSc1ccc2c(c1)N(CCC1CCCCN1C)c1ccccc1S2", "note": "(stereo not given) [THIORIDAZINE]", "values": [
      {"measurement": "MIC", "setting": "[1]", "value": 6.25, "unit": "µg/mL"},
      {"measurement": "MIC", "setting": "[2]", "value": 1, "unit": "µg/mL"},
      {"measurement": "MIC", "setting": "[3]", "value": "< 0.00078", "unit": "µg/mL"},
      {"measurement": "MIC", "setting": "[4]", "value": 6.25, "unit": "µg/mL"},
      {"measurement": "MIC", "setting": "[5]", "value": 6.25, "unit": "µg/mL"},
      {"measurement": "MIC", "setting": "[6]", "value": 1, "unit": "µg/mL"},
      {"measurement": "MIC", "setting": "[7]", "value": "< 0.0156", "unit": "µg/mL"},
      {"measurement": "MIC", "setting": "[8]", "value": 0.1, "unit": "µg/mL"},
      {"measurement": "MIC", "setting": "[9]", "value": 1, "unit": "µg/mL"}
    ]},
    {"smiles": "CN1CCCCC1CCn1c2ccccc2c2ccccc21", "note": "(racemic)", "values": [
      {"measurement": "MIC", "setting": "[10]", "value": 0.1, "unit": "µg/mL"},
      {"measurement": "MIC", "setting": "[11]", "value": 12.5, "unit": "µg/mL"},
      {"measurement": "MIC", "setting": "[12]", "value": 1, "unit": "µg/mL"}
    ]},
    {"smiles": "CN1CCCCC1CCn1ccc2ccc(Br)cc21", "note": "(racemic)", "values": [
      {"measurement": "fold change (FC)", "setting": "[13]", "value": ">128"},
      {"measurement": "fold change (FC)", "setting": "[14]", "value": ">128"},
      {"measurement": "fold change (FC)", "setting": "[15]", "value": ">164"}
    ]}
  ]
}
